The source made the active and inactive calls. The calls are words filed in the database; no cut-off is given here.
Columns and labels:
L02 = test: Cytotoxicity against human HL7702 cells after 48 hrs by MTT assay; format: cell-based; conditions: L02, 48 h
Outline: (§1)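 Cells grown overnight in DMEM + 10% FBS at 37 °C under 5% CO2, then given a range of compound concentrations for 48 h. MTT added for about 4 h, medium replaced by DMSO, absorbance read at 570/630 nm. IC50 reported as mean ± SD of five independent experiments.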

[1] = Resistant factor, ratio of IC50 for human NCI-H460/DOX cells to IC50 for human NCI-H460 cells; format: functional
[2] = Inhibition of TNFalpha-induced NF-kB (unknown origin) activation expressed in human NCI-H460 cells after 7 hrs by luciferase reporter gene assay; format: cell-based; conditions: NCI-H460, 7 h
Outline: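 NCI-H460 cells transiently co-transfected with pNF-κB-Luc reporter and pSV-β-galactosidase internal control by lipofectamine. Medium changed after 6 h, then 6 h further culture. TNF-α (15 ng ml–1) plus compound given together for 7 h. Luciferase ratio to TNF-α-only cells, corrected for non-TNF background and viability. IC50 from sigmoidal variable-slope fit.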

T-24 = test: Cytotoxicity against human T24 cells after 48 hrs by MTT assay; format: functional, cell-based; conditions: T-24, 48 h; outline: as §1
MGC-803 = test: Cytotoxicity against human MGC803 cells after 48 hrs by MTT assay; format: functional, cell-based; conditions: MGC-803, 48 h; outline: as §1
NCI-H460 [3] = test: Cytotoxicity against human NCI-H460 cells after 48 hrs by MTT assay; format: functional, cell-based; conditions: NCI-H460, 48 h; outline: as §1
HepG2 = test: Cytotoxicity against human HepG2 cells after 48 hrs by MTT assay; format: functional, cell-based; conditions: HepG2, 48 h; outline: as §1
[4] = Cytotoxicity against human NCI-H460/DOX cells after 48 hrs by MTT assay; format: functional, cell-based; conditions: NCI-H460, 48 h; outline: as §1
[5] = Cytotoxicity against human HepG2/DOX cells after 48 hrs by MTT assay; format: functional, cell-based; outline: as §1
[6] = Resistant factor, ratio of IC50 for human HepG2/DOX cells to IC50 for human HepG2 cells; format: functional
A549 = test: Cytotoxicity against human A549 cells after 48 hrs by MTT assay; format: functional, cell-based; conditions: A549, 48 h; outline: as §1
NCI-H460 [7] = test: Cytotoxicity against human NCI-H460 cells harboring pNF-kB-Luc assessed as reduction in cell viability after 7 hrs by MTT assay relative to control; design: concentration or dose not given beside the values; conditions: nci-h460, 7 h
[8] = Cytotoxicity against human SPCA2 cells after 48 hrs by MTT assay; format: functional, cell-based; conditions: SPCA2, 48 h; outline: as §1
NCI-H460 [9] = test: Cell cycle arrest in human NCI-H460 cells assessed as accumulation at G2-phase at 5 uM after 24 to 48 hrs by propidium iodide staining based flow cytometry (reference value: 3.82%); format: functional
NCI-H460 [10] = test: Induction of apoptosis in human NCI-H460 cells assessed as chromatin condensation after 24 hrs by Hoechst 33258 staining based fluorescence microscopic method; format: functional, cell-based
Outline: (§2)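 NCI-H460 cells (2 × 10^6) in six-well plates exposed to 5 or 10 μM for 24 h. Fixed 10 min in 4% paraformaldehyde, washed in cold PBS, stained with Hoechst 33258 for 5 min in the dark. Viewed by fluorescence microscopy at ex 350/em 460 nm; brightly stained condensed nuclei scored as apoptotic.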

NCI-H460 [11] = test: Induction of apoptosis in human NCI-H460 cells assessed as necrotic cells at 5 uM after 24 hrs by propidium iodide/Annexin V-FITC staining based flow cytometry (reference value: 2.8%); format: functional
NCI-H460 [12] = test: Inhibition of TNFalpha-induced TAB1 protein expression in human NCI-H460 cells by Western blot analysis; format: functional, cell-based
Outline: (§3)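 TNF-α-stimulated NCI-H460 cells treated with compound, lysed in ice-cold RIPA with protease and phosphatase inhibitors, protein measured by Bradford. Equal protein run on 12% SDS-PAGE, transferred to PVDF. Probed overnight at 4 °C for TAK1, TAB1, IKKα, p-IKKα/β or NF-κB p65, then HRP secondary (1:2000), chemiluminescence, β-actin loading control. Three separate experiments.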

NCI-H460 [13] = test: Induction of ROS generation in human NCI-H460 cells at 10 uM after 24 hrs by DCF-DA staining based flow cytometry (reference value: 12.9%); format: functional
NCI-H460 [14] = test: Induction of ROS generation in human NCI-H460 cells at 5 uM after 24 hrs by DCF-DA staining based flow cytometry (reference value: 12.9%); format: functional
NCI-H460 [15] = test: Induction of apoptosis in human NCI-H460 cells after 24 hrs by propidium iodide/Annexin V-FITC staining based flow cytometry; format: functional, cell-based
NCI-H460 [16] = test: Induction of ROS generation in human NCI-H460 cells at 10 uM after 24 hrs by DCF-DA staining based flow cytometry relative to control; format: functional
[17] = biological target: Inhibitor of NF-kappa-B kinase alpha/beta (Homo sapiens) (UniProt O14920+O15111); test: Inhibition of TNFalpha-induced IKKalpha/beta phosphorylation in human NCI-H460 cells by Western blot analysis; format: cell-based; outline: as §3
NCI-H460 [18] = test: Inhibition of TNFalpha-induced NF-kB protein expression in human NCI-H460 cells by Western blot analysis; format: functional, cell-based; outline: as §3
NCI-H460 [19] = test: Induction of apoptosis in human NCI-H460 cells assessed as late apoptotic cells at 10 uM after 24 hrs by propidium iodide/Annexin V-FITC staining based flow cytometry (reference value: 5.4%); format: functional
NCI-H460 [20] = test: Induction of apoptosis in human NCI-H460 cells assessed as live cells at 5 uM after 24 hrs by propidium iodide/Annexin V-FITC staining based flow cytometry (reference value: 89%); format: functional
NCI-H460 [21] = test: Cell cycle arrest in human NCI-H460 cells assessed as accumulation at S-phase at 5 uM after 24 to 48 hrs by propidium iodide staining based flow cytometry (reference value: 54.36%); format: functional
NCI-H460 [22] = test: Induction of apoptosis in human NCI-H460 cells assessed as live cells at 10 uM after 24 hrs by propidium iodide/Annexin V-FITC staining based flow cytometry (reference value: 89%); format: functional
NCI-H460 [23] = test: Cell cycle arrest in human NCI-H460 cells assessed as accumulation at S-phase at 10 uM after 24 to 48 hrs by propidium iodide staining based flow cytometry (reference value: 54.36%); format: functional
NCI-H460 [24] = test: Inhibition of TNFalpha-induced TAK1 protein expression in human NCI-H460 cells by Western blot analysis; format: functional, cell-based; outline: as §3
NCI-H460 [25] = test: Induction of apoptosis in human NCI-H460 cells assessed as early apoptotic cells at 5 uM after 24 hrs by propidium iodide/Annexin V-FITC staining based flow cytometry (reference value: 2.79%); format: functional
NCI-H460 [26] = test: Cell cycle arrest in human NCI-H460 cells assessed as accumulation at G2-phase at 10 uM after 24 to 48 hrs by propidium iodide staining based flow cytometry (reference value: 3.82%); format: functional
NCI-H460 [27] = test: Induction of apoptosis in human NCI-H460 cells assessed as nuclear condensation after 24 hrs by Hoechst 33258 staining based fluorescence microscopic method; format: functional, cell-based; outline: as §2
NCI-H460 [28] = test: Inhibition of TNFalpha-induced IKKalpha protein expression in human NCI-H460 cells at 5 to 10 uM by Western blot analysis; format: functional, cell-based; outline: as §3
[29] = biological target: Transcription factor p65 (Homo sapiens) (UniProt Q04206); test: Inhibition of TNFalpha-induced NF-kB p65 activation human NCI-H460 cells assessed as reduction in DNA binding ability at 5 to 10 uM by ELISA relative to control; format: cell-based
NCI-H460 [30] = test: Induction of apoptosis in human NCI-H460 cells assessed as early apoptotic cells at 10 uM after 24 hrs by propidium iodide/Annexin V-FITC staining based flow cytometry (reference value: 2.79%); format: functional
NCI-H460 [31] = test: Cell cycle arrest in human NCI-H460 cells assessed as accumulation at G1-phase at 5 uM after 24 to 48 hrs by propidium iodide staining based flow cytometry (reference value: 41.83%); format: functional
NCI-H460 [32] = test: Cell cycle arrest in human NCI-H460 cells assessed as accumulation at G1-phase at 10 uM after 24 to 48 hrs by propidium iodide staining based flow cytometry (reference value: 41.83%); format: functional
NCI-H460 [33] = test: Induction of apoptosis in human NCI-H460 cells assessed as necrotic cells at 10 uM after 24 hrs by propidium iodide/Annexin V-FITC staining based flow cytometry (reference value: 2.8%); format: functional
NCI-H460 [34] = test: Induction of apoptosis in human NCI-H460 cells assessed as late apoptotic cells at 5 uM after 24 hrs by propidium iodide/Annexin V-FITC staining based flow cytometry (reference value: 5.4%); format: functional

Sequence of Transcription factor p65 (Homo sapiens) (Q04206 whole entry): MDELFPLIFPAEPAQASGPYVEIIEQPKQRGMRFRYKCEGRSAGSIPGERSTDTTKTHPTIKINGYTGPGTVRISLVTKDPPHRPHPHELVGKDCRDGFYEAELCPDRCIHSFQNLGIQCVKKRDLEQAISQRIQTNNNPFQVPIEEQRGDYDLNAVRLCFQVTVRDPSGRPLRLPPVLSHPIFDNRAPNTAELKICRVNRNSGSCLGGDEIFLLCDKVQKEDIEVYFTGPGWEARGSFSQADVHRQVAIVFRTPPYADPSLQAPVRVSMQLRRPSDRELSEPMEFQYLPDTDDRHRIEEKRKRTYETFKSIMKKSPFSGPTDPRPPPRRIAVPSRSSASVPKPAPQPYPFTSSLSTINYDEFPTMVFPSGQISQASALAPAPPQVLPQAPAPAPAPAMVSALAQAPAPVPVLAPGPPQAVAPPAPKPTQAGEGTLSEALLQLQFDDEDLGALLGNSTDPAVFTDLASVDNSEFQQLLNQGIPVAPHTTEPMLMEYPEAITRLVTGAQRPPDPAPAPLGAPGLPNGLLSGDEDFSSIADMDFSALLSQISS

With `C[C@H]1[C@H](C)CC[C@]2(C(=O)NCCN(C)C)CC[C@]3(C)C(=CC[C@@H]4[C@@]5(C)CCC(=O)C(C)(C)[C@@H]5CC[C@]43C)[C@H]12` the IC50 (L02) was greater than 50 µM, the “Ratio IC50” value [1] was 1.56 and the IC50 [2] was 0.94 µM. The IC50 (T-24) was 6.35 µM, the IC50 (MGC-803) was 7.35 µM and the IC50 (NCI-H460 [3]) was 4.35 µM. It also gave an IC50 (HepG2) of 9.05 µM, an IC50 [4] of 6.8 µM and an IC50 [5] of 11.4 µM. For the same molecule, the “Ratio IC50” value [6] was 1.26, the IC50 (A549) was 6.01 µM and the Activity (NCI-H460 [7]) was less than 5%. It also gave an IC50 [8] of 6.91 µM.

For `CC(=O)O[C@H]1CC[C@]2(C)[C@H]3CC=C4[C@@H]5[C@@H](C)[C@H](C)CC[C@]5(C(=O)NCCN(C)C)CC[C@@]4(C)[C@]3(C)CC[C@H]2C1(C)C`, the IC50 (L02) was greater than 50 µM, the Activity (NCI-H460 [9]) was 4.46% and the Activity (NCI-H460 [10]) was “Dose-dependent effect”. For the same molecule, the “Ratio IC50” value [1] was 1.68, the Activity (NCI-H460 [11]) was 3.85% and the inhibition (NCI-H460 [12]) was “Dose-dependent effect”. For the same molecule, the Activity (NCI-H460 [13]) was 40.8%, the Activity (NCI-H460 [14]) was 14.9% and the IC50 [2] was 0.36 µM. The Activity (NCI-H460 [15]) was “Dose-dependent effect”, the “fold change (FC)” value (NCI-H460 [16]) was greater than 3 and the IC50 (T-24) was 5.51 µM. The IC50 (MGC-803) was 7.96 µM, the inhibition [17] was “Dose-dependent effect” and the inhibition (NCI-H460 [18]) was “Dose-dependent effect”. For the same molecule, the Activity (NCI-H460 [19]) was 5.16%, the IC50 (NCI-H460 [3]) was 3.08 µM and the Activity (NCI-H460 [20]) was 79.9%. For the same molecule, the Activity (NCI-H460 [21]) was 46.27%, the Activity (NCI-H460 [22]) was 41.9% and the Activity (NCI-H460 [23]) was 41.95%. For the same molecule, the inhibition (NCI-H460 [24]) was “Dose-dependent effect”, the Activity (NCI-H460 [25]) was 12.3% and the IC50 (HepG2) was 8.14 µM. For the same molecule, the Activity (NCI-H460 [26]) was 4.23%, the IC50 [4] was 5.2 µM and the IC50 [5] was 10.8 µM. The Activity (NCI-H460 [27]) was “Dose-dependent effect”, the “Ratio IC50” value [6] was 1.33 and the inhibition (NCI-H460 [28]) was “Active”. The fold change (FC) [29] was 2.3, the Activity (NCI-H460 [30]) was 47.1% and the IC50 (A549) was 4.32 µM. For the same molecule, the Activity (NCI-H460 [7]) was less than 5%, the IC50 [8] was 5.38 µM and the Activity (NCI-H460 [31]) was 49.26%. It also gave an Activity (NCI-H460 [32]) of 53.82%, an Activity (NCI-H460 [33]) of 5.8% and an Activity (NCI-H460 [34]) of 3.9%.

With `C[C@H]1[C@H](C)CC[C@]2(C(=O)Nc3ccccc3)CC[C@]3(C)C(=CC[C@@H]4[C@@]5(C)CCC(=O)C(C)(C)[C@@H]5CC[C@]43C)[C@H]12` the IC50 (L02) was greater than 50 µM, the “Ratio IC50” value [1] was 1.99 and the IC50 [2] was 7.13 µM. The IC50 (T-24) was 13.6 µM, the IC50 (MGC-803) was 15.1 µM and the IC50 (NCI-H460 [3]) was 12.9 µM. For the same molecule, the IC50 (HepG2) was 18.1 µM, the IC50 [4] was 25.7 µM and the IC50 [5] was 36.7 µM. For the same molecule, the “Ratio IC50” value [6] was 2.02, the IC50 (A549) was 16.3 µM and the Activity (NCI-H460 [7]) was less than 5%. For the same molecule, the IC50 [8] was 13.5 µM.

In the case of `Cc1ccc(NC(=O)COC(=O)[C@]23CC[C@@H](C)[C@H](C)[C@H]2C2=CC[C@@H]4[C@@]5(C)CCC(=O)C(C)(C)[C@@H]5CC[C@@]4(C)[C@]2(C)CC3)cc1`, the IC50 (L02) is reported as greater than 50 µM, the “Ratio IC50” value [1] is reported as 2.18 and the IC50 [2] is reported as 8.04 µM. The IC50 (T-24) was 15.7 µM, the IC50 (MGC-803) was 16.6 µM and the IC50 (NCI-H460 [3]) was 10.9 µM. For the same molecule, the IC50 (HepG2) was 20.1 µM, the IC50 [4] was 23.8 µM and the IC50 [5] was 39.7 µM. The “Ratio IC50” value [6] was 1.98, the IC50 (A549) was 13.1 µM and the Activity (NCI-H460 [7]) was less than 5%. For the same molecule, the IC50 [8] was 15.6 µM.
